Data as given in ChEMBL document CHEMBL4414668, “Phallusialides A-E, Pyrrole-Derived Alkaloids Discovered from a Marine-Derived Micromonospora sp. Bacterium Using MS-Based Metabolomics Approaches” (2019).
Converted amounts (≈) assume the structure as drawn. The source made the active and inactive calls. The rule behind the calls is not given here.

Key:
Escherichia coli [1] = experiment: Antibacterial activity against Escherichia coli ATCC 25922 at 256 ug/ml incubated for 18 hrs by dilution antimicrobial susceptibility test; type: functional, organism-based
Outline: (§1)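 Dilution susceptibility test for aerobic bacteria. Compounds in DMSO, serially diluted to 10 concentrations (0.5–256 μg/mL), tested in triplicate. Positive controls were vancomycin for MRSA ATCC 33591 and gentamicin for E. coli ATCC 25922. Each plate carried six untreated media controls. Incubation was 35 °C for 18 h. MIC was read as the lowest concentration with no visible bacterial growth.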

Staphylococcus aureus [2] = experiment: Antibacterial activity against methicillin-resistant Staphylococcus aureus ATCC 33591 at 256 ug/ml incubated for 18 hrs by dilution antimicrobial susceptibility test
Escherichia coli [3] = experiment: Antibacterial activity against Escherichia coli ATCC 25922 incubated for 18 hrs by dilution antimicrobial susceptibility test; type: functional; outline: as §1
Staphylococcus aureus [4] = experiment: Antibacterial activity against methicillin-resistant Staphylococcus aureus ATCC 33591 incubated for 18 hrs by dilution antimicrobial susceptibility test; details: ATCC 33591, 18 h

Molecule | Activity (Escherichia coli [1]) | Activity (Staphylococcus aureus [2]) | MIC (Staphylococcus aureus [4]) | other results
C[C@@H]1O[C@@H](O)C[C@@](C)(N)[C@H]1O[C@H]1CC[C@H](OC(=O)c2ccc[nH]2)[C@@H](C)O1 | inactive | inactive | – | –
GENTAMICIN | – | – | – | MIC (Escherichia coli [3]): 4 µg/mL
CN[C@H](CC(C)C)C(=O)N[C@H]1C(=O)N[C@@H](CC(N)=O)C(=O)N[C@H]2C(=O)N[C@H]3C(=O)N[C@H](C(=O)N[C@H](C(=O)O)c4cc(O)cc(O)c4-c4cc3ccc4O)[C@H](O)c3ccc(c(Cl)c3)Oc3cc2cc(c3O[C@@H]2O[C@H](CO)[C@@H](O)[C@H](O)[C@H]2O[C@H]2C[C@](C)(N)[C@H](O)[C@H](C)O2)Oc2ccc(cc2Cl)[C@H]1O [VANCOMYCIN] | – | – | 0.25 µg/mL (≈ 0.173 µM) | –
C[C@@H]1O[C@H](O[C@H]2CC[C@H](O)O[C@@H]2C)C[C@@](C)(N)[C@H]1O[C@H]1CC[C@H](OC(=O)c2cc(Cl)c[nH]2)[C@@H](C)O1 | inactive | inactive | – | –
C[C@@H]1O[C@H](O)C[C@@](C)(NC(=O)CCC(=O)O)[C@H]1O[C@@H]1C[C@@](C)(N)[C@@H](O[C@H]2CC[C@H](OC(=O)c3cc(Cl)c[nH]3)[C@@H](C)O2)[C@H](C)O1 | inactive | inactive | – | –
C[C@@H]1O[C@@H](O)C[C@@](C)(N)[C@H]1O[C@H]1CC[C@H](OC(=O)c2cc(Cl)c[nH]2)[C@@H](C)O1 | – | – | 32 µg/mL (≈ 79.4 µM) | MIC (Escherichia coli [3]; ATCC 25922, 18 h): 64 µg/mL (≈ 159 µM)
C[C@@H]1O[C@@H](O)C[C@@](C)(N)[C@H]1O[C@H]1CC[C@H](OC(=O)c2cc(Br)c[nH]2)[C@@H](C)O1 | – | – | 32 µg/mL (≈ 71.5 µM) | MIC (Escherichia coli [3]; ATCC 25922, 18 h): 64 µg/mL (≈ 143 µM)
